ChEMBL document CHEMBL1135766, “Synthesis of conformationally constrained analogues of linezolid: structure-activity relationship (SAR) studies on selected novel tricyclic oxazolidinones” (2002)

Tests used:
Enterococcus faecium = experiment: In vitro antibacterial activity against Enterococcus faecium ATCC 12202 (E.fm 154) vancomycin resistant
Staphylococcus aureus [1] = experiment: In vitro antibacterial activity against Staphylococcus aureus ATCC 49951 (S. a. 213); assay type: functional
Method in brief: (§1)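 Broth microdilution MIC per NCCLS guidelines in Mueller Hinton medium. Doubling dilutions from 256 to 1 μg/mL, inoculum (1–5) × 10⁵ CFU/mL, incubated overnight in ambient air at 35 °C. MIC is the lowest concentration giving complete growth inhibition. Linezolid and vancomycin served as controls.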

Enterococcus faecalis [2] = experiment: In vitro antibacterial activity against Enterococcus faecalis NCTC 12201 (E. f. 153) vancomycin resistant; assay type: functional
Method in brief: as §1

Staphylococcus aureus [3] = experiment: In vitro antibacterial activity against methicillin resistant Staphylococcus aureus ATCC 33591 (S. a. 019); assay type: functional
Method in brief: as §1

Enterococcus faecalis [4] = experiment: In vitro antibacterial activity against Enterococcus faecalis ATCC 29212 (E. f. 034) vancomycin sensitive; assay type: functional
Method in brief: as §1

Staphylococcus aureus [5] = experiment: In vitro antibacterial activity against Staphylococcus aureus ATCC 29213 (S. a. 035); assay type: functional
Method in brief: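 Broth microdilution per NCCLS guidelines in Mueller Hinton medium. Doubling dilutions 256–1 μg/mL; inoculum (1–5) × 10⁵ CFU/mL; plates incubated overnight at 35 °C in ambient air. MIC read as the lowest concentration giving complete growth inhibition. Linezolid and vancomycin served as controls.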

Measured: MIC

O=C1CCC(=O)N1C[C@H]1CN(c2cc(F)c3c(c2)OC[C@@H]2CCCN32)C(=O)O1
> 32 µg/mL: Enterococcus faecium | Staphylococcus aureus [1] | Enterococcus faecalis [2] | Staphylococcus aureus [3] | Enterococcus faecalis [4] | Staphylococcus aureus [5]
